Shown are actives, neighbours in structure and some others; about 3.5% of the full set was active somewhere.
MrgX1 agonist – agonists of human MrgX1 receptor; 310,000 tested, 0.44% active; Q96LB2; AID 588627; MrgX1-HEK293 cells, Fluo-4 calcium fluorescence, agonist mode; stronger effect = higher value; B-score at 10 µM;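 active means calcium response B-score plate-corrected fluorescence ratio at least 3 library SD, with starting fluorescence B-score inside 5 SD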
Target sequence (Q96LB2 whole entry, looked up): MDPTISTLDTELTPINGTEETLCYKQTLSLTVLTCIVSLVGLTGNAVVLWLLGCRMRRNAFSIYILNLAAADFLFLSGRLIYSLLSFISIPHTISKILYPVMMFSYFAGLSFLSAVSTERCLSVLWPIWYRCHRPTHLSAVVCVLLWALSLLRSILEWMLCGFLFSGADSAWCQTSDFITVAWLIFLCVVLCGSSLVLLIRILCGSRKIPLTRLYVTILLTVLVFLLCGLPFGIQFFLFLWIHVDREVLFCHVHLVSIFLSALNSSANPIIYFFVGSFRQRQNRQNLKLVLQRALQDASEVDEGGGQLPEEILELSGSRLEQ
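Test system: HEK293 cells stably expressing human MrgX1 receptor; amount: 15,000 cells per well; doses: compound delivered in addition one of three; times: overnight plating before 1 h dye loading; detection: Fluo-4 NW calcium-flux fluorescence, kinetic read; read-out basis: B-scored fluorescence response ratio; controls: positive and negative controls per plate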
MrgX1 antagonist – blocks BAM8-22 activation of human MrgX1 receptor; Q96LB2; MRGX1-HEK293 calcium flux, Fluo-4, BAM8-22 antagonism; stronger effect = lower value; B-score at 10 µM; 310,000 tested, 1.3% active; AID 588676;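 active means calcium-response B-score plate-corrected more than 3 library SD below zero, starting fluorescence within 5 deviations, no agonist response on first addition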;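 further: peak minus trough fluorescence over baseline after final BAM8-22 challenge near maximal dose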
MrgX1 allo act – human MrgX1 positive allosteric modulation, primary screen; B-score at 10 µM; MrgX1-HEK293, Fluo-4 calcium flux, FDSS; stronger effect = higher value; 310,000 tested, 0.63% active; AID 588675;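 active means plate-corrected calcium response at least 3 library SD above typical, normal starting fluorescence, not activating the receptor alone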;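 further: compound read alongside a low EC10 to EC30 dose of BAM8-22 agonist; peak minus trough fluorescence over baseline measured at the second addition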
RGS4 act – RGS4 potentiation or activation; B-score at 10 µM; HEK293 M3R/inducible RGS4, carbachol calcium flux Fluo4; stronger effect = lower value; 310,000 tested, 0.92% active;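 active means B-score of the integrated calcium signal more than 4 SD below the library mean, with starting fluorescence not abnormally high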;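 further: negative B-score means reduced calcium response which marks RGS4 activation or potentiation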
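System – HEK293 FlpIn-TREx cells, stable M3R, doxycycline-inducible RGS4 · Reagent – ECmax carbachol challenge · Times – compound preincubation 20 min at room temperature before agonist · Technique – Fluo4 fluorescence kinetic imaging of calcium · Measure – B score of integrated Fluo4 ratio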
RGS4 block – human RGS4 inhibition; P49798; HEK293 M3R/RGS4 inducible, Fluo-4 calcium flux; stronger effect = higher value; triggered by carbachol at its EC20; B-score at 10 µM; 310,000 tested, 0.45% active; AID 463165;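 active means B-score, a plate-corrected calcium signal, over three deviations above library mean, with baseline fluorescence within five deviations of library mean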;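 further: RGS4 expression induced by doxycycline in cells with stable M3 receptor; B-score is computed from the integrated fluorescence ratio over baseline after carbachol; higher B-score means a larger calcium signal and so more RGS4 inhibition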
Target sequence (P49798 whole entry, looked up): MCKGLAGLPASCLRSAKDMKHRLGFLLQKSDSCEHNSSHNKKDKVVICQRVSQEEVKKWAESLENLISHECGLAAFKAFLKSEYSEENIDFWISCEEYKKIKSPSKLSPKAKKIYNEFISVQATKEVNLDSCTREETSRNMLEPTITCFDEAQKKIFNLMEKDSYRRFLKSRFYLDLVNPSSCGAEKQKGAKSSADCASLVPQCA
Large screens that a line does not name were inactive.

CC(NC(=S)NCCc1ccccc1)C(c1cccs1)N1CCN(Cc2ccccc2)CC1 (stereo not given)	none
COc1ccc(NC(=O)CSc2nc3c(c(=O)[nH]2)CCC3)cc1OC	none
O=c1cc(N2CCCCC2)c(-c2ccccc2)nn1Cc1c(Cl)cccc1Cl	RGS4 act -7.1
Cc1cccc(CSC(Nc2ccc(F)cc2)=C(C#N)C#N)c1	MrgX1 antagonist -6.6
O=C(O)CC/C(=N\Nc1ccc([N+](=O)[O-])cc1)c1ccccc1	MrgX1 antagonist -5.89
O=C(NCCCn1ccnc1)C1c2ccccc2Oc2ccccc21	RGS4 act -7.4
Cc1cc(C)n2nc(CCCO)nc2n1	none
COc1ccccc1CCn1cnc2c3cc(C)ccc3n(C)c2c1=O	RGS4 act -7
Cc1ccc(S(=O)(=O)NCCC(=O)NNC(=O)c2ccccc2O)cc1C	none
CC(C)C(=O)NNC(=O)c1cc2sccc2s1	none
COCCCNCCOc1ccc(C(C)(C)c2ccccc2)cc1	RGS4 act -7.8
CC(C)N1CCc2c(sc(NC(=O)c3ccc4ccccc4c3)c2C(N)=O)C1	none
CC1CCC(C(C)C)C(OP(=O)(c2ccc(N(C)C)cc2)C(O)c2cccnc2)C1 (stereo not given)	MrgX1 antagonist -8.7
CCn1cc([N+](=O)[O-])nc1C	MrgX1 antagonist -7.5
Cc1ccc(-n2nc3c(=O)n(CC(=O)NCc4ccccc4Cl)nc(C)c3c2C)cc1	none
O=C(c1cc(-c2ccccc2)nc2ccccc12)N1CCN(c2ccccc2O)CC1	RGS4 act -7.1
CCOc1ccc2nc(NCCNC(=O)C(C)C)c(C)cc2c1	RGS4 act -7.4
Cc1cc(/C=C2\SC(=S)NC2=O)c(C)[nH]1	MrgX1 agonist 38
CCOC(=O)C1CCCN(C2=NC(=O)/C(=C/c3ccc(O)c(OCC)c3)S2)C1 (stereo not given)	MrgX1 antagonist -4.5
O=C(CCCCCNC(=O)N1CCn2c1nc1ccccc12)NCc1ccccc1Cl	none
O=C(COC(=O)C12CC3CC(CC(O)(C3)C1)C2)Nc1ccccc1OC(F)F	none
CC(=O)NC(NC(=S)Nc1cccc(Br)c1)C(Cl)(Cl)Cl (stereo not given)	none
Cc1ccc(S(=O)(=O)NCC(=O)OC(C)C(=O)Nc2ncc(Cl)cc2Cl)cc1 (stereo not given)	none
CCCc1cc(=O)[nH]c(SCC(=O)Nc2nc(-c3ccccc3)cs2)n1	none
COc1ccc(N2C(=O)/C(=C/c3ccc([N+](=O)[O-])cc3)C=C2c2ccccc2)cc1	none
O=C(Oc1cccc(/C=N/Nc2nc(Nc3ccccc3)nc(N3CCOCC3)n2)c1)c1ccco1	none
CCN(Cc1ccccc1)C(=O)c1cc(-c2ccc(OC)c(OC)c2)nc2ccccc12	RGS4 act -9.2
COc1cccc(NC(=O)[C@@H]2CCC(=O)N2C2OC(=O)c3ccccc32)c1 (stereo not given in full)	none
Cc1ccc(-c2csc(NC(=O)c3ccc(Br)cc3)c2C(=O)O)cc1	MrgX1 agonist 30.7
CC(CNC(=O)c1cccs1)c1ccc([N+](=O)[O-])cc1 (stereo not given)	MrgX1 antagonist -4.6
COC(=O)c1ccc(C(=O)OC)c(NC(=O)CCC(=O)O)c1	none
CCn1c2ccc(F)cc2c2nnc(SCCN3CCCCC3)nc21	RGS4 act -7
CCc1ccc(C2C(C#N)=C(N)SC(N)=C2C#N)s1	MrgX1 antagonist -6.1
COC(=O)CS(=O)(=O)c1nnc([C@H](Cc2ccccc2)NC(=O)OC(C)(C)C)o1	MrgX1 agonist 30
O=C1N=C(N2CCOCC2)S/C1=C/c1ccc(-c2ccccc2Cl)o1	none
O=C(CNC(=O)C(c1ccccc1)c1ccccc1)N/N=C/c1ccc(O)cc1O	MrgX1 antagonist -5.73
O=C1/C(=C/c2ccco2)CCC1C1CCCC1 (stereo not given)	none
CC(C)c1ccc(/C=C/C(=O)NCc2ccc(S(N)(=O)=O)cc2)cc1	MrgX1 antagonist -6.8
CC(=O)Nc1sc2c(c1-c1nc3ccccc3s1)CCN(C(C)C)C2	MrgX1 agonist 27 (no result: RGS4 act, RGS4 block)
O=C(Cn1ncc2c3ccccc3n(Cc3ccc(F)cc3)c2c1=O)N1CCN(c2ncccn2)CC1	MrgX1 antagonist -8.1
CCn1c(=O)c2c(nc3n2CCCN3CCc2ccc(OC)c(OC)c2)n(C)c1=O	none
CCOc1cc(/C=C(\C#N)C(=O)Nc2ccccc2C(=O)O)ccc1OC(=O)c1ccc(C)cc1	MrgX1 antagonist -4.9
CN(Cc1nc(-c2ccc3c(c2)OCO3)no1)CC1(N2CCOCC2)CCCCC1	none
CCc1cc(=O)[nH]c(SCc2cccnc2)n1	none
C[N+]1(C)CCC(=C2c3ccccc3CC(=O)c3sccc32)CC1	RGS4 act -8.3
COc1ccc(OC)c(/C=C2\SC(=S)N(C(C(=O)O)c3ccccc3)C2=O)c1 (stereo not given)	MrgX1 agonist 53
CCOC(=O)/C(C#N)=C/c1c(N2CCN(c3ccccc3)CC2)nc2c(C)cccn2c1=O	RGS4 act -7.8
O=C(Cc1ccccc1F)NCC1(N2CCOCC2)CCCCC1	none
Cc1cc(C(=O)O)c(CSCc2cc(C(=O)O)oc2C)o1	none
CCc1cc2c(=O)[nH]c(N3CCCC3)nc2s1	none
CSc1cc(-c2ccco2)oc1C(=O)c1ccco1	none
Cc1ccc(NC(=O)Cn2cnc([N+](=O)[O-])c2)cc1C	none
CCOc1ccc(N(C)c2ccc(/C=C3/SC(=S)NC3=O)cc2)cc1	MrgX1 agonist 35
N#CCC(=O)N/N=C/c1cn(Cc2ccccc2C#N)c2ccccc12	none
O=C(Nc1ccccc1C(F)(F)F)N1CCN(C(c2ccccc2)c2ccccc2)CC1	MrgX1 antagonist -7.15
Cn1cc(CN2CCC(CO)(CCCc3ccccc3)CC2)c(-c2ccccc2)n1	none
Nc1cc(N)c(OCC(F)(F)F)cc1OCC(F)(F)F	RGS4 block 6.7
O=C(Cn1nnc2ccccc2c1=O)NCCc1ccc(F)cc1	MrgX1 antagonist -4.98
COc1ccc(C(=O)Nc2cc(C(F)(F)F)ccc2Cl)cc1OC	none
O=c1[nH]c(C(Cl)(Cl)Cl)nc2ccc3ccccc3c12	none
CCOC(=O)c1ccc(S(=O)(=O)NNC(=O)c2cccc(N(C)C)c2)cc1	MrgX1 allo act 7.14
COc1ccccc1N1CCN(C2CC(=O)N(C)C2=O)CC1 (stereo not given)	none
O=C(Nc1ccc2[nH]ccc2c1)c1ccc(F)cc1	none
O=C(O)CNC(=O)C(c1ccccc1)c1ccccc1	none

Screening results: PubChem, Johns Hopkins Ion Channel Center
